Shown are actives, neighbours in structure and some others; about 3.6% of the full set was active somewhere.
Beta cell apopt: beta cell apoptosis inhibition; protection from apoptosis, % (concentration not given with the values); INS-1E cytokine-induced death, ATP luminescence, 48 h; percent of positive-control rescue, neutral wells zero; actives 0.8% (n = 300,000);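 active means Every replicate reaches about 75%, or at least half do and their mean reaches it too, limit read from the data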;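 further: higher means more ATP so stronger rescue from cytokine killing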
T cruzi inh: T. cruzi replication inhibition | T. cruzi beta-gal in NIH3T3, luminescence, 90 h | inhibition, % (concentration not given with the values) | actives 1.4% (n = 300,000);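 active means mean inhibition across valid replicates above about 55%, limit read from the data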;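 further: signal also drops with host cell toxicity which is not excluded here; higher percent means less beta-gal luminescence so fewer parasites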
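System: mouse NIH/3T3 fibroblasts infected with β-gal-expressing T. cruzi Tulahuen C4 / Input: NIH/3T3 cells, 5,000 per well / Buffer or medium: Low-serum DMEM with 2% FBS / Probe or stimulus: 5000 reporter trypomastigotes per well / Schedule: ≥90 h infection period, 3 h prior cell attachment / Measured by: GalScreen luminescence, 60 min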
PfHsp90 set2: inhibits growth of yeast expressing Plasmodium falciparum Hsp90 | S. cerevisiae expressing PfHsp90, BacTiter-Glo ATP, 48 h; yeast lacking PDR1 and PDR3 efflux regulators | inhibition, % at 9.4 µM | actives 0.32% (n = 310,000) | AID 504621;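 active means every replicate shows inhibition above about 80%, whatever the replicate mean, limit read from the data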
SKKanGAS inh: SKKanGAS growth inhibition; actives 1.3% (n = 300,000); S. pyogenes SKKanGAS, kanamycin growth, BacTiter-Glo, 6 h; inhibition, % at 7.5 µM; AID 1662;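 active means mean replicate score, as percent of positive control median, at least 50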;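 further: strain carries kanamycin resistance gene driven by streptokinase promoter and grows in 40 µg/ml kanamycin; loss of luminescence reflects streptokinase promoter inhibition or plain growth inhibition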
CSC inhib: cancer stem cell inhibition; inhibition, % at 7.5 µM; AID 2717; cancer stem cell-like cells viability, luminescence; actives 1.1% (n = 300,000); in the data active means inhibition above about 75%; tested in HMLE shEcad cells
HIF act: HIF pathway transcriptional activation. U2OS HRE-luciferase reporter, luminescence; normalized: DMSO 0%, desferrioxamine 100%. activation, % at 7.5 µM (by protocol). actives 0.32% (n = 300,000);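 active means mean activation of at least 10% of the iron chelator positive control signal, with at least half of replicates also reaching 10%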
Hits are given with their value; - = inactive; ? = inconclusive; . = no result shown.

SMILES	Beta cell apopt	T cruzi inh	PfHsp90 set2	SKKanGAS inh	CSC inhib	HIF act
O=C(NC1CCCC1)C(c1ccncc1)N(CCCN1CCOCC1)C(=O)c1ccc(-c2ccccc2)[nH]1 (stereo not drawn)	-	-	-	-	-	-
CCCCc1nc2cc(C(=O)N3CCC(OCCOC)CC3)ccc2o1	-	-	-	63	-	-
Nc1nc(Nc2cccc(Cl)c2)nc(NCc2ccco2)c1[N+](=O)[O-]	-	-	-	74.7	-	-
COc1ccccc1Nc1nc(NCc2ccco2)c2ccccc2n1	-	-	.	-	-	-
O=C(NC1CCCC1)C(c1ccncc1)N(Cc1ccccc1)C(=O)c1ccc(-c2ccccc2)[nH]1 (stereo not drawn)	.	61	-	-	-	-
CCCCCCc1cc2cc(C(=O)OCC)c(=O)oc2cc1O	-	-	-	56	-	-
Cc1nc(C)c(-c2csc(Nc3cccc(O)c3)n2)s1	-	-	-	-	-	-
Cc1[nH]n(-c2ccccc2)c(=O)c1C=Nc1cnc2ccccc2c1	-	-	-	-	-	-
O=C(CNC(=O)c1ccccc1)N/N=C/c1ccc([N+](=O)[O-])o1	-	59	-	-	-	-
Cc1c(OCC(=O)C(C)(C)C)ccc2c(-c3ccccc3)cc(=O)oc12	-	-	96.1	-	-	-
CCCn1c(=O)c(C(=O)NNC(=O)c2ccc(Cl)cc2Cl)c(O)c2ccccc21	-	-	-	70	-	-
COc1cccc(NC(=O)COC(=O)CCn2c(C)csc2=O)c1	-	-	-	-	-	-
Cc1cc(N2CCN(C)CC2)nc2ccc(NC(=S)N3CCCCC3)cc12	.	-	-	.	.	-
Cc1ccc2c(c1)-n1c(nc3ccccc3c1=O)C(Cc1ccc(O)cc1)NC2=O (stereo not drawn)	-	.	.	.	.	.
COc1ccc(-c2c([C@H]3[C@@H]4C=CCC[C@@]4(C)C(=O)N3Cc3ccccc3)ccc3ccccc23)cc1OC	-	-	-	-	-	-
C/C(=C/CCC(C)C1CCC2(C)C3CCC4C(C)(C)C(=O)CCC4(C)C3=CCC12C)C(=O)O (stereo not drawn)	.	-	.	105.1	.	-
O=C(Nc1cccc(S(=O)(=O)N2CCCCC2)c1)c1ccc([N+](=O)[O-])o1	-	-	-	-	78	-
CCCCN(C(=O)c1c(C)noc1C)c1c(N)n(CCC)c(=O)[nH]c1=O	-	.	-	.	-	.
CCOC(=O)c1ccc(NC(=O)c2nc(S(=O)(=O)Cc3ccccc3)ncc2Cl)cc1	78	-	-	82	103	-
CCOC(=O)N1CCN(C(=O)c2ccc3c(c2)NC(=O)/C(=C\c2ccc(OC)c(OC)c2)S3)CC1	.	-	-	101	-	-
CC1CCN(S(=O)(=O)c2ccc(NC(=O)C3CCN(C(=O)c4ccco4)CC3)cc2)CC1	-	-	-	-	-	-
COc1cc(C=NO)nc(-c2ccccn2)c1	.	.	97.8	.	.	.
Cc1sc2ncnc(N3CCC(C(=O)Nc4ccc(Cl)c(Cl)c4)CC3)c2c1C	-	.	-	.	-	.
Cc1cc(O)c(C(=O)/C=C/c2cccc([N+](=O)[O-])c2)c(=O)o1	-	-	-	-	-	-
COc1cccc(CN2CC(C(=O)NC3CCC(O)CC3)CCC2=O)c1 (stereo not drawn)	-	-	-	-	-	-
SMILES	Beta cell apopt	T cruzi inh	PfHsp90 set2	SKKanGAS inh	CSC inhib	HIF act
c1ccc(C2CC(c3ccccc3)C(c3ccccc3)N2)cc1 (stereo not drawn)	-	-	-	-	-	-
COC(CNC(=O)c1ccc2c3c(onc13)-c1ccccc1C2=O)OC	-	-	-	-	84	-
CCC(c1nnc(SCC(=O)Nc2nnc(-c3ccccc3)o2)o1)N(C)C (stereo not drawn)	-	-	-	-	-	-
Cc1ccc(S(=O)(=O)Nc2cccc3ncccc23)cc1	-	-	-	-	-	-
COc1ccc(-c2csc(NC(=O)C3CCN(c4ncnc5sc(C)c(C)c45)CC3)n2)cc1OC	112	57	-	-	-	-
CCOc1cc(N2CCOCC2)c(OCC)cc1NC(=O)COC(=O)[C@@H]1CCCN1S(=O)(=O)c1ccccc1F	-	-	-	-	.	-
Cc1cc2cc(CNC(=O)c3ccc(C)c([N+](=O)[O-])c3)ccc2[nH]1	-	-	162	-	-	-
O=C(c1cc(COc2cccc(C(F)(F)F)c2)on1)N1C[C@H]2CC[C@H]1C2	-	-	-	-	-	-
CCOc1ccc(NC(=S)Nc2cc(C)[nH]n2)cc1	-	-	-	-	-	-
OCC(O)C1OC(Nc2ccc(Cl)cc2)C(O)C1O (stereo not drawn)	-	-	-	-	-	-
CCCCCCSc1cc(-c2nc3ccc(C)cn3c2NCc2ccccc2)ccc1OC	117	-	-	-	-	-
CCCC(O)(c1ccc(Cl)cc1)C(CN1CCOCC1)c1ccc(Cl)cc1 (stereo not drawn)	-	-	-	-	94	-
CN(CCN1CCOCC1)Cc1nc(-c2ccccc2)no1	-	-	-	-	-	-
CC(=O)CSc1ccc(-c2nc3cc(C)c(C)cc3[nH]2)cn1	-	-	-	-	-	-
COc1ccc(C(=O)c2c(C(F)(F)F)oc3c2C(=O)c2ccccc2C3=O)cc1OC	.	64.7	-	99.8	101.5	-
COc1ccc(N=C2S/C(=C\c3ccc(Cl)c([N+](=O)[O-])c3)C(=O)N2CCN(C)C)cc1	-	65	-	-	105	-
CC(=O)Nc1ccc(NC(=O)c2nc(S(=O)(=O)Cc3cccc(C)c3)ncc2Cl)cc1	-	-	-	-	91	-
COc1cc(OC)cc(C(=O)OCC(=O)Nc2nnc(-c3ccccc3)o2)c1	.	.	-	.	.	.
COc1ccc(NC(=O)CN(C)C(=O)/C=C/c2cn(-c3ccccc3)nc2-c2cccs2)cc1	-	-	-	-	-	-
COc1ccc(OC)c(CNc2ccc3c(c2)CCC3)c1	-	70.3	-	-	-	-
O=C(c1ccc([N+](=O)[O-])o1)N1CCc2ccccc2C1	-	57	?	-	-	-
COc1ccccc1C(=O)NCCNc1nc2cc(C)cc(C)c2cc1C#N	-	-	-	-	-	-
CCOC(=O)c1c(NC(=O)Cc2ccccc2)sc2c1CCN(C)C2	-	55	-	-	-	-
Cc1cc(C)cc(Nc2nc3ccccc3c(=O)[nH]2)c1	-	-	-	-	-	-
Cc1ccccc1NC(=S)NCCC(c1ccccc1)c1ccccc1	-	-	-	-	-	-

Compound activity deposited in PubChem by Broad Institute.
